Results published in ChEMBL document CHEMBL1138353, “Facile stereospecific synthesis and biological evaluation of (S)- and (R)-2-amino-2-methyl-4-[123I]iodo-3-(E)-butenoic acid for brain tumor imaging with single photon emission computerized tomography” (J Med Chem, 2007).

Key:
Heart [1] = test: Biodistribution in 9L cells bearing Fischer 344 rat heart at 15 to 30 uCi, iv after 30 mins; format: ADME, organism-based; settings: in vivo, 0.5 h
Method in brief: (§1)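 Male Fischer 344 rats (125–175 g) bearing intracranial 9L gliosarcoma implants; radioiodinated tracer (123I for S, 131I for R) purified in saline, given intravenously. Tissues harvested at 30, 60 or 120 min, radioactivity expressed as %ID/g (thyroid per organ). Groups: S study 5 rats per time; R study 5 at 30 min, 4 at 60 and 120 min.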

Nucleic Acid [2] = test: Ratio of drug level in tumor to brain in 9L cells bearing Fischer 344 rat at 15 to 30 uCi, iv after 30 mins; format: ADME, organism-based; settings: in vivo, 0.5 h
Method in brief: (§2)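 Intracranial 9L gliosarcoma in male Fischer 344 rats (125–175 g). The 123I-labelled (S) or 131I-labelled (R) tracer was given iv in saline. Tumor and normal brain %ID/g were measured at 30, 60 or 120 min, and the ratio was taken from these. Groups were 5 per time for S, and 5/4/4 for R.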

Brain [3] = test: Biodistribution in 9L cells bearing Fischer 344 rat brain at 15 to 30 uCi, iv after 120 mins; format: ADME, organism-based; settings: in vivo, 2 h; method in brief: as §1
Rattus norvegicus [4] = test: Biodistribution in 9L cells bearing Fischer 344 rat tumor at 15 to 30 uCi, iv after 30 mins; format: ADME, organism-based, Neoplasm; settings: in vivo, 0.5 h; method in brief: as §1
Spleen [5] = test: Biodistribution in 9L cells bearing Fischer 344 rat spleen at 15 to 30 uCi, iv after 30 mins; format: ADME, organism-based; settings: in vivo, 0.5 h; method in brief: as §1
Pancreas [6] = test: Biodistribution in 9L cells bearing Fischer 344 rat pancreas at 15 to 30 uCi, iv after 60 mins; format: ADME, organism-based; settings: in vivo, 1 h; method in brief: as §1
Kidney [7] = test: Biodistribution in 9L cells bearing Fischer 344 rat kidney at 15 to 30 uCi, iv after 120 mins; format: ADME, organism-based; settings: in vivo, 2 h; method in brief: as §1
Muscle tissue [8] = test: Biodistribution in 9L cells bearing Fischer 344 rat muscle at 15 to 30 uCi, iv after 60 mins; format: ADME, organism-based; settings: in vivo, 1 h; method in brief: as §1
Spleen [9] = test: Biodistribution in 9L cells bearing Fischer 344 rat spleen at 15 to 30 uCi, iv after 120 mins; format: ADME, organism-based; settings: in vivo, 2 h; method in brief: as §1
Pancreas [10] = test: Biodistribution in 9L cells bearing Fischer 344 rat pancreas at 15 to 30 uCi, iv after 120 mins; format: ADME, organism-based; settings: in vivo, 2 h; method in brief: as §1
Testes [11] = test: Biodistribution in 9L cells bearing Fischer 344 rat testes at 15 to 30 uCi, iv after 120 mins; format: ADME, organism-based, Testis; settings: in vivo, 2 h; method in brief: as §1
Heart [12] = test: Biodistribution in 9L cells bearing Fischer 344 rat heart at 15 to 30 uCi, iv after 60 mins; format: ADME, organism-based; settings: in vivo, 1 h; method in brief: as §1
Kidney [13] = test: Biodistribution in 9L cells bearing Fischer 344 rat kidney at 15 to 30 uCi, iv after 60 mins; format: ADME, organism-based; settings: in vivo, 1 h; method in brief: as §1
Thyroid gland [14] = test: Biodistribution in 9L cells bearing Fischer 344 rat thyroid at 15 to 30 uCi, iv after 60 mins; format: ADME, organism-based; settings: in vivo, 1 h; method in brief: as §1
Rattus norvegicus [15] = test: Biodistribution in 9L cells bearing Fischer 344 rat tumor at 15 to 30 uCi, iv after 120 mins; format: ADME, organism-based, Neoplasm; settings: in vivo, 2 h; method in brief: as §1
Testes [16] = test: Biodistribution in 9L cells bearing Fischer 344 rat testes at 15 to 30 uCi, iv after 30 mins; format: ADME, organism-based, Testis; settings: in vivo, 0.5 h; method in brief: as §1
Liver [17] = test: Biodistribution in 9L cells bearing Fischer 344 rat liver at 15 to 30 uCi, iv after 30 mins; format: ADME, organism-based; settings: in vivo, 0.5 h; method in brief: as §1
9L [18] = test: Drug uptake per 10^6 cells in rat 9L cells after 30 mins; format: ADME, cell-based; settings: 0.5 h
Method in brief: (§3)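 Cultured rat 9L gliosarcoma cells incubated 30 min with 131I-labelled tracer, with or without A-type inhibitor N-MeAIB or L-type inhibitor BCH. Uptake expressed as percent of initial dose per 1 × 10^6 cells, normalized for dose and cell number. Inhibition compared to control by one-way ANOVA; SD shown.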

Bone [19] = test: Biodistribution in 9L cells bearing Fischer 344 rat bone at 15 to 30 uCi, iv after 120 mins; format: ADME, organism-based, Bone element; settings: in vivo, 2 h; method in brief: as §1
Brain [20] = test: Biodistribution in 9L cells bearing Fischer 344 rat brain at 15 to 30 uCi, iv after 30 mins; format: ADME, organism-based; settings: in vivo, 0.5 h; method in brief: as §1
Blood [21] = test: Biodistribution in 9L cells bearing Fischer 344 rat blood at 15 to 30 uCi, iv after 60 mins; format: ADME, organism-based; settings: in vivo, 1 h; method in brief: as §1
Bone [22] = test: Biodistribution in 9L cells bearing Fischer 344 rat bone at 15 to 30 uCi, iv after 30 mins; format: ADME, organism-based, Bone element; settings: in vivo, 0.5 h; method in brief: as §1
Kidney [23] = test: Biodistribution in 9L cells bearing Fischer 344 rat kidney at 15 to 30 uCi, iv after 30 mins; format: ADME, organism-based; settings: in vivo, 0.5 h; method in brief: as §1
Nucleic Acid [24] = test: Ratio of drug level in tumor to brain in 9L cells bearing Fischer 344 rat at 15 to 30 uCi, iv after 120 mins; format: ADME, organism-based; settings: in vivo, 2 h; method in brief: as §2
Thyroid gland [25] = test: Biodistribution in 9L cells bearing Fischer 344 rat thyroid at 15 to 30 uCi, iv after 30 mins; format: ADME, organism-based; settings: in vivo, 0.5 h; method in brief: as §1
Thyroid gland [26] = test: Biodistribution in 9L cells bearing Fischer 344 rat thyroid at 15 to 30 uCi, iv after 120 mins; format: ADME, organism-based; settings: in vivo, 2 h; method in brief: as §1
Nucleic Acid [27] = test: Ratio of drug level in tumor to brain in 9L cells bearing Fischer 344 rat at 15 to 30 uCi, iv after 60 mins; format: ADME, organism-based; settings: in vivo, 1 h; method in brief: as §2
Pancreas [28] = test: Biodistribution in 9L cells bearing Fischer 344 rat pancreas at 15 to 30 uCi, iv after 30 mins; format: ADME, organism-based; settings: in vivo, 0.5 h; method in brief: as §1
Testes [29] = test: Biodistribution in 9L cells bearing Fischer 344 rat testes at 15 to 30 uCi, iv after 60 mins; format: ADME, organism-based, Testis; settings: in vivo, 1 h; method in brief: as §1
Muscle tissue [30] = test: Biodistribution in 9L cells bearing Fischer 344 rat muscle at 15 to 30 uCi, iv after 30 mins; format: ADME, organism-based; settings: in vivo, 0.5 h; method in brief: as §1
9L [31] = test: Drug uptake per 10^6 cells in rat 9L cells after 30 mins assessed as uptake inhibition in presence of N-methyl-alpha-aminoisobutyric acid relative to control; format: ADME, cell-based; design: scale not given: the % may be the effect or the level left; settings: 0.5 h; method in brief: as §3
Bone [32] = test: Biodistribution in 9L cells bearing Fischer 344 rat bone at 15 to 30 uCi, iv after 60 mins; format: ADME, organism-based, Bone element; settings: in vivo, 1 h; method in brief: as §1
Liver [33] = test: Biodistribution in 9L cells bearing Fischer 344 rat liver at 15 to 30 uCi, iv after 120 mins; format: ADME, organism-based; settings: in vivo, 2 h; method in brief: as §1
Lung [34] = test: Biodistribution in 9L cells bearing Fischer 344 rat lung at 15 to 30 uCi, iv after 60 mins; format: ADME, organism-based; settings: in vivo, 1 h; method in brief: as §1
Lung [35] = test: Biodistribution in 9L cells bearing Fischer 344 rat lung at 15 to 30 uCi, iv after 30 mins; format: ADME, organism-based; settings: in vivo, 0.5 h; method in brief: as §1
Rattus norvegicus [36] = test: Biodistribution in 9L cells bearing Fischer 344 rat tumor at 15 to 30 uCi, iv after 60 mins; format: ADME, organism-based, Neoplasm; settings: in vivo, 1 h; method in brief: as §1
Spleen [37] = test: Biodistribution in 9L cells bearing Fischer 344 rat spleen at 15 to 30 uCi, iv after 60 mins; format: ADME, organism-based; settings: in vivo, 1 h; method in brief: as §1
Blood [38] = test: Biodistribution in 9L cells bearing Fischer 344 rat blood at 15 to 30 uCi, iv after 120 mins; format: ADME, organism-based; settings: in vivo, 2 h; method in brief: as §1
Blood [39] = test: Biodistribution in 9L cells bearing Fischer 344 rat blood at 15 to 30 uCi, iv after 30 mins; format: ADME, organism-based; settings: in vivo, 0.5 h; method in brief: as §1
Muscle tissue [40] = test: Biodistribution in 9L cells bearing Fischer 344 rat muscle at 15 to 30 uCi, iv after 120 mins; format: ADME, organism-based; settings: in vivo, 2 h; method in brief: as §1
Heart [41] = test: Biodistribution in 9L cells bearing Fischer 344 rat heart at 15 to 30 uCi, iv after 120 mins; format: ADME, organism-based; settings: in vivo, 2 h; method in brief: as §1
Lung [42] = test: Biodistribution in 9L cells bearing Fischer 344 rat lung at 15 to 30 uCi, iv after 120 mins; format: ADME, organism-based; settings: in vivo, 2 h; method in brief: as §1
Liver [43] = test: Biodistribution in 9L cells bearing Fischer 344 rat liver at 15 to 30 uCi, iv after 60 mins; format: ADME, organism-based; settings: in vivo, 1 h; method in brief: as §1
Brain [44] = test: Biodistribution in 9L cells bearing Fischer 344 rat brain at 15 to 30 uCi, iv after 60 mins; format: ADME, organism-based; settings: in vivo, 1 h; method in brief: as §1

With `C[C@](N)(/C=C/[123I])C(=O)O` the Drug uptake (Heart [1]) was 1.31 % ID/g, the Ratio (Nucleic Acid [2]) was 81 and the Drug uptake (Brain [3]) was 0.096 % ID/g. The Drug uptake (Rattus norvegicus [4]) was 4.7 % ID/g, the Drug uptake (Spleen [5]) was 1.54 % ID/g and the Drug uptake (Pancreas [6]) was 10.7 % ID/g. For the same molecule, the Drug uptake (Kidney [7]) was 18.4 % ID/g, the Drug uptake (Muscle tissue [8]) was 1.7 % ID/g and the Drug uptake (Spleen [9]) was 1.08 % ID/g. For the same molecule, the Drug uptake (Pancreas [10]) was 7.7 % ID/g, the Drug uptake (Testes [11]) was 0.64 % ID/g and the Drug uptake (Heart [12]) was 1.4 % ID/g. It also gave a Drug uptake (Kidney [13]) of 22.9 % ID/g, a Drug uptake (Thyroid gland [14]) of 0.24 %ID/organ and a Drug uptake (Rattus norvegicus [15]) of 6.84 % ID/g. The Drug uptake (Testes [16]) was 0.49 % ID/g, the Drug uptake (Liver [17]) was 1.62 % ID/g and the Drug uptake (9L [18]) was 0.35 %ID. For the same molecule, the Drug uptake (Bone [19]) was 0.64 % ID/g, the Drug uptake (Brain [20]) was 0.058 % ID/g and the Drug uptake (Blood [21]) was 1.22 % ID/g. For the same molecule, the Drug uptake (Bone [22]) was 0.51 % ID/g, the Drug uptake (Kidney [23]) was 24 % ID/g and the Ratio (Nucleic Acid [24]) was 71. The Drug uptake (Thyroid gland [25]) was 0.16 %ID/organ, the Drug uptake (Thyroid gland [26]) was 0.18 %ID/organ and the Ratio (Nucleic Acid [27]) was 75. For the same molecule, the Drug uptake (Pancreas [28]) was 11.9 % ID/g, the Drug uptake (Testes [29]) was 0.58 % ID/g and the Drug uptake (Muscle tissue [30]) was 1.35 % ID/g. The Activity (9L [31]) was 85%, the Drug uptake (Bone [32]) was 0.74 % ID/g and the Drug uptake (Liver [33]) was 1.27 % ID/g. It also gave a Drug uptake (Lung [34]) of 1.41 % ID/g, a Drug uptake (Lung [35]) of 1.24 % ID/g and a Drug uptake (Rattus norvegicus [36]) of 6.81 % ID/g. The Drug uptake (Spleen [37]) was 1.73 % ID/g, the Drug uptake (Blood [38]) was 1.03 % ID/g and the Drug uptake (Blood [39]) was 1.33 % ID/g. The Drug uptake (Muscle tissue [40]) was 1.26 % ID/g, the Drug uptake (Heart [41]) was 1.2 % ID/g and the Drug uptake (Lung [42]) was 0.98 % ID/g. The Drug uptake (Liver [43]) was 1.62 % ID/g and the Drug uptake (Brain [44]) was 0.091 % ID/g.
